Measured values from ChEMBL document CHEMBL1687720 (Antimicrob Agents Chemother, 2009).
Values after ≈ are worked out from the molar mass of the structure shown. Active and inactive are the calls of the source. No cut-off for these calls is given here.

Tests used:
Plasmodium falciparum [1] = test: Antiplasmodial activity against chloroquine-sensitive Plasmodium falciparum 3D7 assessed as inhibition of trophozoite stage parasite growth at IC50 after 6 hr by [3H]hypoxanthine incorporation assay; assay type: functional, organism-based
Outline: (§1)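 P. falciparum 3D7 is synchronized with sorbitol. […] Cells are washed four times, then labelled with [3H]hypoxanthine for 24 h. Growth is given as % of untreated control for each stage, in triplicate.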

Plasmodium falciparum [2] = test: Antiplasmodial activity against chloroquine-sensitive Plasmodium falciparum 3D7 assessed as inhibition of ring stage parasite growth at IC50 after 6 hr by [3H]hypoxanthine incorporation assay; assay type: functional, organism-based; outline: as §1
Plasmodium falciparum [3] = test: Antiplasmodial activity against chloroquine-sensitive Plasmodium falciparum 3D7 assessed as inhibition of schizont stage parasite growth at IC50 after 6 hr by [3H]hypoxanthine incorporation assay; assay type: functional, organism-based; outline: as §1
Heme = test: Inhibition of heme aggregation at 500 uM
Outline: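 Hemin chloride stock (10 mM in 0.1 M NaOH), prepared fresh and held at 37°C for at least 1 h. Aggregation run in 20 mM sodium phosphate pH 5.2 with 25 μM initial heme at 37°C. Inhibitor dissolved in dimethylformamide or buffer. After incubation, samples centrifuged and absorbance read at 360 nm, with matching control values subtracted.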

L6 = test: Cytotoxicity against rat L6 cells; assay type: cell-based

SMILES	growth inhibition (GI) (Plasmodium falciparum [1])	growth inhibition (GI) (Plasmodium falciparum [2])	growth inhibition (GI) (Plasmodium falciparum [3])	inhibition (Heme)	IC50 (L6) [ng/mL]
CCN(CC)CCCC(C)Nc1ccnc2cc(Cl)ccc12 (stereo not given)	Active	Active	Active	inactive	–
COc1cc([C@@H]2c3cc4c(cc3[C@H](O)[C@H]3COC(=O)[C@H]23)OCO4)cc(OC)c1OC [PODOFILOX]	–	–	–	–	8 (≈ 0.0193 µM)
